JNK3 blocker: JNK3 kinase activity inhibitors, primary screen, biochemical, human, purified enzyme. Mitogen-activated protein kinase 10 (Homo sapiens), P53779. HTS. inhibition, % at 8 µM. actives 0.61% (n = 60,000); in the data active = inhibition above about 17%;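 note: 0% = DMSO and 100% = reference inhibitor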
SF1 activator: activators of human SF-1, primary screen, cell-based, CHO-K1, Gal4-SF-1 LBD, luciferase luminescence; actives 1.9% (n = 65,000); activation, % at 10 µM; CHO-K1 Gal4-SF-1 LBD luciferase reporter; % increase over DMSO SF-1-specific signal;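 active = activation above the mean activation of all tested compounds plus 3 SD, cut at about 50% in these data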
Target sequence (Q13285 whole entry, looked up, the tested form may be a part): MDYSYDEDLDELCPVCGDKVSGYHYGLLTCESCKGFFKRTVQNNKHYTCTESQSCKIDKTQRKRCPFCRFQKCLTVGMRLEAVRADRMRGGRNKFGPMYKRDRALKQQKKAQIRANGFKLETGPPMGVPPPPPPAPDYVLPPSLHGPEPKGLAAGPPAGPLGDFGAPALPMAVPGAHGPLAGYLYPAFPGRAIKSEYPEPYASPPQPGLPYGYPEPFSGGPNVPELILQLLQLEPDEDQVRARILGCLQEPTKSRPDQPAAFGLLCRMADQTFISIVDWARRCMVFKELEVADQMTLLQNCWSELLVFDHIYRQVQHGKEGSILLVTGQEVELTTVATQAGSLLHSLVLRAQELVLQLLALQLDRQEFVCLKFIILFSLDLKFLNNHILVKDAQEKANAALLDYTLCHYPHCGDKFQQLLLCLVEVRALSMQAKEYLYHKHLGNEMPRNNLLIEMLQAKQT
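material = CHO-K1 cells with Gal4–hSF-1 LBD chimera plus Gal4-driven luciferase | compound = 10 µM single point, 1% DMSO | incubation = 20 h compound exposure at 37 °C after 1 h cell settling | measured by = SteadyLite luciferase luminescence | evaluation = percent activation relative to DMSO median and mock-transfected background | control set = DMSO negative control and −SF1 background wells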
RORA act: activators of orphan receptor RORA, primary screen, cell-based, luminescence. CHO-K1 Gal4-RORA LBD luciferase reporter; percent increase over mock-subtracted basal signal. activation, % at 10 µM. actives 1.5% (n = 65,000). Nuclear receptor ROR-alpha (Homo sapiens), P35398. AID 560, 2006;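 active = activation above the mean of all tested compounds plus 3 SD, cut at about 49% in these data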;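 note: 0% = DMSO-treated RORA cells and 100% = added signal equal to DMSO minus mock-transfected cells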
PKA inh: inhibitors of human PKA kinase activity, primary screen, biochemical, ATP-depletion luminescence, Kemptide substrate. PKA Kemptide phosphorylation, Kinase-Glo ATP luminescence. inhibition, % at 6 µM. actives 0.1% (n = 65,000). cAMP-dependent protein kinase catalytic subunit alpha (Homo sapiens), P17612;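 active = inhibition above the screen-wide mean inhibition plus 3 SD, cut at about 21% in these data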
Htt clearance: clearance of mutant huntingtin inclusions, primary screen, imaging, HeLa Exon1htt(103Q)mCFP, confocal imaging. aggregate imaging; zero = plate's median compound well. inhibition, % at 1.5 µM. actives 0.42% (n = 47,000);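 active = inhibition of aggregate fluorescence above about 70%, also judged a hit by eye on the cell image, limit read from the data, passing the limit was not always enough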;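 note: cells exposed to compound for three days before fixation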
ROCK2 blocker: inhibitors of human ROCK2 kinase, primary screen, biochemical, high-throughput, luminescence; Rho-associated protein kinase 2 (Homo sapiens), O75116; purified ROCK2, Kinase-Glo ATP depletion luminescence; inhibition, % at 6 µM; actives 0.35% (n = 60,000);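 active = inhibition above the screen-wide mean inhibition plus 3 SD, cut at about 18% in these data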;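 note: plate controls were DMSO wells for no effect and Y-27632 control wells after no-enzyme background subtraction for full effect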
* marks the source's active call; other numbers are inactive results; . = not tested or not shown. In the library only some 2.9% were active in any assay of this set; here they are far more common.

SMILES	JNK3 blocker	SF1 activator	RORA act	PKA inh	Htt clearance	ROCK2 blocker
Cc1ccccc1NC(=O)Cn1c(C)nc2ccc(NC(=O)C3CC3)cc2c1=O	-3	-10	-13	10	.	19*
CCOc1nc(-c2ccccc2)ccc1-c1noc(-c2ccc(OC)c(OC)c2)n1	.	-14	1	5	.	.
CC(C)(C)C1CCc2onc(C(=O)Nc3cccnc3)c2C1 (stereo unspecified)	3	-15	8	0	.	0
COc1cc(C(=O)NCc2cn3ccccc3n2)cc(OC)c1OC	58*	3	-4	8	.	4
Cn1cccc1CNC(=O)Nc1ccc(Cl)c(Cl)c1	0	66*	60*	-4	-26	0
CCCn1c(C)nc2c(c1=O)c1nc3ccccc3nc1n2-c1ccc2c(c1)OCCO2	-5	1	-12	1	.	-6
Cc1nc2cc(C(=O)O)ccc2s1	-2	53*	21	0	-11	-2
COc1ccc2oc(=O)c(NC(=O)C3CCCCC3)cc2c1	4	20	-10	6	18	4
CCOC(=O)C1=C(NC(=O)c2ccc(Br)o2)Nc2ccccc2N=C1	3	-25	-3	-2	4	-3
CCCC(=O)Nc1ccc(NC(=O)c2cccc(OC)c2)nc1	-10	60*	44	2	.	3
Cc1cc(NC(=O)c2cc(C(C)C)on2)no1	1	9	4	-5	.	-9
CN(C(=O)c1cccc(N2C(=O)C3CC=CCC3C2=O)c1)C1CCCCC1 (stereo unspecified)	-6	6	-30	9	.	21*
O=C(c1ccccc1)c1nc2ccccc2[nH]c1=O	4	4	8	0	.	4
CC(=O)c1ccc(NC(=O)c2cnn3ccccc23)cc1	.	.	.	.	10	.
Nc1nc2sc3c(c2c(=O)s1)CCCC3	15	56*	11	2	.	3
Cc1cccc(-n2ncc3c(N4CC(C)CC(C)C4)ncnc32)c1 (stereo unspecified)	1	51*	47	-8	.	5
O=C(COc1ccc(S(=O)(=O)NC2CCCCC2)cc1Cl)N1CCN(c2ccccc2)CC1	.	.	.	.	27	.
COc1ccc(N2CCN(C(=O)CC3NC4CCCCC4NC3=O)CC2)cc1 (stereo unspecified)	-7	-15	-9	-6	.	7
O=C(Nc1nc2ccccc2s1)c1ccc(Cl)s1	6	98*	34	9	19	4
O=C(NCCc1c[nH]c2ccccc12)Nc1ccccc1	.	.	.	.	26	.
CCCOc1ccc(-c2nnc(-c3ccncc3)o2)cc1	0	49	28	5	.	-3
CCOc1ccc(-c2nnc(SCC(=O)N3CCOCC3)o2)cc1	2	25	52*	0	.	2
CC1CN(c2ncnc3c2cnn3-c2ccc(Cl)cc2)CC(C)O1 (stereo unspecified)	5	75*	67*	6	-48	5
Cc1ccc(-c2nc(C#N)c(NCc3ccco3)o2)cc1	-3	6	89*	-8	.	-11
Cc1ccc2nc(SCC(=O)NCC3CCCO3)c(C#N)cc2c1 (stereo unspecified)	-4	-7	21	8	14	2
SMILES	JNK3 blocker	SF1 activator	RORA act	PKA inh	Htt clearance	ROCK2 blocker
CNc1oc(-c2ccc(OCc3ccccc3)cc2)nc1C#N	5	58*	27	1	.	0
COc1ccc(Nc2nc(C)c3ccccc3n2)cc1	-4	99*	55*	3	-3	1
COc1cc(C)ccc1S(=O)(=O)N1CCN(C23CC4CC(CC(C4)C2)C3)CC1	.	.	.	.	1	.
CN1C(=O)CSc2ccc(NC(=O)N3CCc4ccccc43)cc21	2	105*	75*	1	-78	4
c1nc(NC2CCCCC2)c2[nH]cnc2n1	8	32	-19	39*	.	34*
CCCC(=O)Nc1ccc(NC(=O)c2ccccn2)cn1	.	27	89*	5	.	.
CC(=O)Cc1nsc(Nc2ccc3c(c2)OCCO3)n1	.	67*	122*	-5	.	.
CCCCOC(=O)Nc1cc(OC)c(Cl)cc1OC	-5	-4	8	8	.	4
O=C(OCc1nc2ccccc2s1)c1cccs1	-1	50*	53*	0	-28	-2
O=C(Nc1ccc(NC(=O)C2CC2)nc1)c1ccco1	-7	51*	20	0	-48	-9
Clc1ccc(-c2nnc3n2CCCCC3)cc1	.	.	.	.	26	.
COc1ccc(/C=N/c2nc3ccccc3n2CCN2CCCCC2)cc1OC	.	.	.	.	0	.
N#Cc1cc2c(nc1SCc1ccncc1)CCC2	2	29	7	0	2	58*
O=C(NC1CCCC1)C(c1ccco1)N(Cc1ccccc1)C(=O)c1csnn1 (stereo unspecified)	3	4	-25	7	.	17
c1csc(-c2ccc3ccccc3n2)c1	-2	79*	26	7	34	4
Oc1ccccc1C1=Nc2ncnn2C(c2ccc(F)cc2)C1 (stereo unspecified)	0	-12	3	5	.	2
Cc1cc2nc3c(c(=O)n2[nH]1)CCCC3	.	15	-1	3	27	.
O=C(COC(=O)CCS(=O)(=O)c1ccc(Cl)cc1)NC1CCCCC1	.	.	.	.	-20	.
CC1CC1C(=O)OCc1cc(=O)n2cc(Br)ccc2n1 (stereo unspecified)	-3	55*	32	10	-4	-1
COc1ccc(Cc2noc(-c3ccc(C)cc3)n2)cc1	-5	4	0	-3	-13	1
Cc1ccc(NC(=O)c2c(C)nc(Nc3nc4ccccc4o3)nc2C)cc1	-7	4	-28	-4	7	-4
Nc1nc(-c2ccco2)nn1C(=O)CCc1ccccc1	1	0	-8	-1	.	1
CCOC(=O)C1=C(C)OC(N)=C(C#N)C1c1cc2ccccc2nc1N1CCCCC1 (stereo unspecified)	22*	0	-8	4	.	-2
O=c1c2c(nc3cc(-c4ccccc4)[nH]n13)CCC2	-7	60*	39	1	-16	-5
Cc1ccc(-c2nc3sc4c(c3c(=O)n2N)CC(C)(C)OC4)cc1	.	.	.	.	-21	.
COc1ccc(-c2ncc3ccccn23)cc1	10	53*	21	6	-52	4

Compound activity: PubChem BioAssay, several laboratories
